Measurements from ChEMBL document CHEMBL1143012, “Synthesis and pharmacological in vitro and in vivo evaluations of novel triazole derivatives as ligands of the ghrelin receptor. 1” (J Med Chem, 2007).

Tests used:
[1] = molecular target: T1, Growth hormone secretagogue receptor type 1 (Homo sapiens, UniProt Q92847); assay: Activity at human GHS1a receptor expressed in CHO cells assessed as intracellular calcium mobilization relative to 0.1 uM ghrelin; assay type: functional, cell-based
Rattus norvegicus [2] = assay: Stimulation of cumulative food intake per 100 g body weight in Sprague-Dawley rat at 160 ug/kg, sc at 6 hrs; assay type: functional
Method in brief: (§1)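 Male Sprague-Dawley rats (125-150 g), singly housed and trained, given compound sc alone (cumulative food intake as g/100 g body weight, weighed hourly to 6 h); percentage variation calculated as (compound minus hexarelin 80 µg/kg intake)/hexarelin intake at 6 h. Mean ± SEM, ANOVA with Dunnett's test.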

Rattus norvegicus [3] = assay: Stimulation of cumulative food intake in Sprague-Dawley rat at 160 ug/kg, sc at 6 hrs relative to 80 ug/kg hexarelin; assay type: functional; method in brief: as §1
[4] = molecular target: T1, Growth hormone secretagogue receptor type 1; assay: Agonist activity at human GHS1a receptor expressed in CHO cells assessed as induction of intracellular calcium mobilization; assay type: functional, cell-based
Method in brief: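 CHO cells transiently expressing hGHS-R1a via electroporation, Fluo-4AM loaded (1 µM, 1 h, 37 °C), calcium fluorescence read 60 s at ex 485/em 525 nm. EC50 from agonist dose-response curves, response as percentage of maximal signal from 10 µM ghrelin; triplicates, means of at least three experiments.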

[5] = molecular target: T1, Growth hormone secretagogue receptor type 1; assay: Displacement of [125I-His9]ghrelin from human GHS1a receptor expressed in LLC PK1 cells; assay type: cell-based
Method in brief: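 Membranes from LLC PK-1 cells transiently electroporated with hGHS-R1a (harvested about 48 h), 10 µg protein, incubated 60 min at 25 °C with 60 pM 125I-His9-ghrelin in Tris pH 7.3/MgCl2/EDTA/bacitracin buffer. Filtered, washed, gamma counted; nonspecific binding with 10 µM ghrelin. Triplicates, at least three experiments.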

T1 sequence (Q92847 whole entry): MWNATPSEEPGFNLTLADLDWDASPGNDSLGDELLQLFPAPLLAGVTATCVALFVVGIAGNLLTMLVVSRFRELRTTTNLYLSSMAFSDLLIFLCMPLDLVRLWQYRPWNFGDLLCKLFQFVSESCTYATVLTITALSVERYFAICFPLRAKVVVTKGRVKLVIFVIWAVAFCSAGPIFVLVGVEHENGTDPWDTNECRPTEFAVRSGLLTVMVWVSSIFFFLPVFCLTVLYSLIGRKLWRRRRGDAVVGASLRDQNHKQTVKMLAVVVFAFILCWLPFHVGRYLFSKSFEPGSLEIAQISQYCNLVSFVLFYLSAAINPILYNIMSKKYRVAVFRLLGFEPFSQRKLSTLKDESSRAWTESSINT

Row | Activity [1] | Activity ([4]; filed as partial agonist) | IC50 [5] | EC50 [4] | Activity ([4]; filed as agonist) | SMILES | Activity (Rattus norvegicus [2]) | Activity (Rattus norvegicus [3])
1 | 60% | Partial agonist | – | – | – | CC(C)(N)C(=O)N[C@H](Cc1c[nH]c2ccccc12)c1nnc(Cc2ccccc2)n1Cc1ccc(F)cc1 | – | –
2 | 63% | Partial agonist | 0.31 µM | – | – | CC(C)(N)C(=O)N[C@H](Cc1c[nH]c2ccccc12)c1nnc(CCc2ccccc2)n1CCc1ccccc1 | – | –
3 | 82% | – | – | 0.045 µM | – | COc1cccc(Cn2c(CCc3ccccc3)nnc2[C@@H](Cc2c[nH]c3ccccc23)NC(=O)C(C)(C)N)c1 | 0.01 g | -37%
4 | 19% | Partial agonist | 0.14 µM | – | – | Cc1ccc(Cn2c(CCc3ccccc3)nnc2[C@@H](Cc2c[nH]c3ccccc23)NC(=O)C(C)(C)N)cc1 | – | –
5 | 44% | Partial agonist | 0.5 µM | – | – | CC(C)(N)C(=O)N[C@H](Cc1c[nH]c2ccccc12)c1nnc(Cc2ccccc2)n1Cc1ccccc1 | – | –
6 | 10% | – | > 1 µM | – | – | CC(C)(N)C(=O)N[C@H](Cc1c[nH]c2ccccc12)c1nnc(CCc2ccccc2)n1Cc1ccc([N+](=O)[O-])cc1 | – | –
7 | 85% | Partial agonist | > 1 µM | – | – | CC(C)(N)C(=O)N[C@H](Cc1c[nH]c2ccccc12)c1nnc(Cc2ccccc2)n1CCc1ccccc1 | – | –
8 | 25% | Partial agonist | 0.08 µM | – | – | CC(C)(N)C(=O)N[C@H](Cc1c[nH]c2ccccc12)c1nnc(CCc2c[nH]c3ccccc23)n1CCc1ccccc1 | – | –
9 | 59% | – | – | 0.21 µM | – | CC(C)(N)C(=O)N[C@H](Cc1c[nH]c2ccccc12)c1nnc(CCc2c[nH]c3ccccc23)n1Cc1ccc(F)cc1 | – | –
10 | 20% | Partial agonist | 0.4 µM | – | – | CC(C)(N)C(=O)N[C@H](Cc1c[nH]c2ccccc12)c1nnc(CCc2ccccc2)n1Cc1ccc(F)cc1 | – | –
11 | 82% | Partial agonist | 0.55 µM | – | – | COc1ccc(CCn2c(CCc3ccccc3)nnc2[C@@H](Cc2c[nH]c3ccccc23)NC(=O)C(C)(C)N)cc1 | – | –
12 | 26% | – | – | 0.011 µM | – | CCc1ccc(Cn2c(CCc3ccccc3)nnc2[C@@H](Cc2c[nH]c3ccccc23)NC(=O)C(C)(C)N)cc1 | – | –
13 | 40% | Partial agonist | 0.13 µM | – | – | CC(C)(N)C(=O)N[C@H](Cc1c[nH]c2ccccc12)c1nnc(CCc2ccccc2)n1Cc1cccc2ccccc12 | – | –
14 | 50% | Partial agonist | – | – | – | COc1cccc(Cn2c(Cc3ccccc3)nnc2[C@@H](Cc2c[nH]c3ccccc23)NC(=O)C(C)(C)N)c1 | – | –
15 | 16% | Partial agonist | 0.44 µM | – | – | CC(C)(N)C(=O)N[C@H](Cc1c[nH]c2ccccc12)c1nnc(Cc2ccccc2)n1Cc1ccc(Br)cc1 | – | –
16 | 80% | – | – | 0.098 µM | – | COc1ccccc1Cn1c(CCc2ccccc2)nnc1[C@@H](Cc1c[nH]c2ccccc12)NC(=O)C(C)(C)N | 0.29 g | -57%
17 | 78% | Partial agonist | > 1 µM | – | – | CC(C)(N)C(=O)N[C@H](Cc1c[nH]c2ccccc12)c1nnc(Cc2ccccc2)n1Cc1ccccn1 | – | –
18 | 28% | Partial agonist | 0.84 µM | – | – | Cc1ccc(Cn2c(Cc3ccccc3)nnc2[C@@H](Cc2c[nH]c3ccccc23)NC(=O)C(C)(C)N)cc1 | – | –
19 | 59% | Partial agonist | > 1 µM | – | – | CC(C)(N)C(=O)N[C@H](Cc1c[nH]c2ccccc12)c1nnc(CCc2ccccc2)n1Cc1ccccn1 | – | –
20 | 63% | – | – | 0.004 µM | – | COc1cccc(Cn2c(CCc3c[nH]c4ccccc34)nnc2[C@@H](Cc2c[nH]c3ccccc23)NC(=O)C(C)(C)N)c1 | – | –
21 | 64% | Partial agonist | 0.52 µM | – | – | CC(C)(N)C(=O)N[C@H](Cc1c[nH]c2ccccc12)c1nnc(Cc2ccccc2)n1Cc1ccc(Cl)c(Cl)c1 | – | –
22 | – | – | 0.015 µM | 0.064 µM | – | CC(C)(N)C(=O)N[C@H](Cc1c[nH]c2ccccc12)c1nnc(CCc2c[nH]c3ccccc23)n1Cc1ccccc1 | 0.02 g | -4%
23 | 27% | Partial agonist | 0.1 µM | – | – | CC(C)(N)C(=O)N[C@H](Cc1c[nH]c2ccccc12)c1nnc(CCc2c[nH]c3ccccc23)n1Cc1ccc(Br)cc1 | – | –
24 | 97% | – | 0.42 µM | 0.023 µM | – | CC(C)(N)C(=O)N[C@H](Cc1c[nH]c2ccccc12)c1nnc(CCc2ccccc2)n1Cc1ccco1 | – | –
25 | 91% | – | 0.57 µM | – | Agonist | CC(C)(N)C(=O)N[C@H](Cc1c[nH]c2ccccc12)c1nnc(CCc2ccccc2)n1Cc1cccs1 | – | –
26 | 53% | Partial agonist | 0.64 µM | – | – | CC(C)(N)C(=O)N[C@H](Cc1c[nH]c2ccccc12)c1nnc(CCc2ccccc2)n1Cc1ccc(Cl)c(Cl)c1 | – | –
27 | 69% | – | – | 0.63 µM | – | Cc1ccc(Cn2c(CCc3c[nH]c4ccccc34)nnc2[C@@H](Cc2c[nH]c3ccccc23)NC(=O)C(C)(C)N)cc1 | 0.3 g | -49%

Second part, the compound before the results:

Row | SMILES | Activity [1] | Activity ([4]; filed as partial agonist) | IC50 [5] | EC50 [4] | Activity ([4]; filed as agonist) | Activity (Rattus norvegicus [2]) | Activity (Rattus norvegicus [3])
28 | COc1ccc(Cn2c(CCc3c[nH]c4ccccc34)nnc2[C@@H](Cc2c[nH]c3ccccc23)NC(=O)C(C)(C)N)cc1 | 0% | – | – | – | – | 0.06 g | -31%
29 | CC(C)(N)C(=O)N[C@H](Cc1c[nH]c2ccccc12)c1nnc(Cc2ccccc2)n1CC(c1ccccc1)c1ccccc1 | 60% | Partial agonist | > 1 µM | – | – | – | –
30 | CCCCCCn1c(Cc2ccccc2)nnc1[C@@H](Cc1c[nH]c2ccccc12)NC(=O)C(C)(C)N | 67% | Partial agonist | 0.47 µM | – | – | – | –
31 | COc1cc(Cn2c(Cc3ccccc3)nnc2[C@@H](Cc2c[nH]c3ccccc23)NC(=O)C(C)(C)N)cc(OC)c1 | 29% | Partial agonist | 0.11 µM | – | – | – | –
32 | CC(C)(N)C(=O)N[C@H](Cc1c[nH]c2ccccc12)c1nnc(Cc2ccccc2)n1CCc1c[nH]c2ccccc12 | 95% | – | 0.7 µM | – | Agonist | – | –
33 | CC(C)(N)C(=O)N[C@H](Cc1c[nH]c2ccccc12)c1nnc(CCc2c[nH]c3ccccc23)n1CC(c1ccccc1)c1ccccc1 | 62% | Partial agonist | 0.64 µM | – | – | – | –
34 | COc1ccc(Cn2c(Cc3c[nH]c4ccccc34)nnc2[C@@H](Cc2c[nH]c3ccccc23)NC(=O)C(C)(C)N)c(OC)c1 | – | – | 1 µM | – | – | – | –
35 | CC(C)(N)C(=O)N[C@H](Cc1c[nH]c2ccccc12)c1nnc(Cc2ccccc2)n1Cc1cccc2ccccc12 | 78% | Partial agonist | – | – | – | – | –
36 | CCCCCCn1c(CCc2c[nH]c3ccccc23)nnc1[C@@H](Cc1c[nH]c2ccccc12)NC(=O)C(C)(C)N | 62% | Partial agonist | 0.195 µM | – | – | – | –
37 | CC(C)(N)C(=O)N[C@H](Cc1c[nH]c2ccccc12)c1nnc(Cc2c[nH]c3ccccc23)[nH]1 | – | – | 2.2 µM | – | – | – | –
38 | CC(C)(N)C(=O)N[C@H](Cc1c[nH]c2ccccc12)c1nnc(Cc2c[nH]c3ccccc23)n1CCc1ccccc1 | 88% | Partial agonist | 0.3 µM | – | – | – | –
39 | CC(C)(N)C(=O)N[C@H](Cc1c[nH]c2ccccc12)c1nnc(CCCc2c[nH]c3ccccc23)n1Cc1cccc2ccccc12 | 62% | Partial agonist | 0.14 µM | – | – | – | –
40 | COc1ccc(Cn2c(CCCc3c[nH]c4ccccc34)nnc2[C@@H](Cc2c[nH]c3ccccc23)NC(=O)C(C)(C)N)c(OC)c1 | 27% | Partial agonist | 0.75 µM | – | – | – | –
41 | Cn1c(CCc2c[nH]c3ccccc23)nnc1[C@@H](Cc1c[nH]c2ccccc12)NC(=O)C(C)(C)N | – | – | 0.58 µM | – | – | – | –
42 | COc1cccc(Cn2c(CCCc3c[nH]c4ccccc34)nnc2[C@@H](Cc2c[nH]c3ccccc23)NC(=O)C(C)(C)N)c1 | 66% | – | 0.022 µM | 0.018 µM | – | – | –
43 | CC(C)(N)C(=O)N[C@H](Cc1c[nH]c2ccccc12)c1nnc(CCc2c[nH]c3ccccc23)n1Cc1cccc2ccccc12 | 54% | Partial agonist | – | – | – | – | –
44 | CC(C)(N)C(=O)N[C@H](Cc1c[nH]c2ccccc12)c1nncn1CCc1c[nH]c2ccccc12 | – | – | 0.85 µM | – | – | – | –
45 | CC(C)(N)C(=O)N[C@H](Cc1c[nH]c2ccccc12)c1nnc(CCc2c[nH]c3ccccc23)n1-c1ccccc1 | 91% | – | – | 0.041 µM | – | – | –
46 | CC(C)(N)C(=O)N[C@H](Cc1c[nH]c2ccccc12)c1nnc(CCCc2c[nH]c3ccccc23)n1Cc1ccc(Br)cc1 | 25% | Partial agonist | – | – | – | – | –
47 | COc1cc(Cn2c(CCc3c[nH]c4ccccc34)nnc2[C@@H](Cc2c[nH]c3ccccc23)NC(=O)C(C)(C)N)cc(OC)c1 | 22% | Partial agonist | 0.15 µM | – | – | – | –
48 | Cn1c(Cc2c[nH]c3ccccc23)nnc1[C@@H](Cc1c[nH]c2ccccc12)NC(=O)C(C)(C)N | – | – | 1.7 µM | – | – | – | –
49 | CCCCCCn1c(CCCc2c[nH]c3ccccc23)nnc1[C@@H](Cc1c[nH]c2ccccc12)NC(=O)C(C)(C)N | 32% | Partial agonist | – | – | – | – | –
